Experimental data reported in publication PMC2788151 (Journal of immunology (Baltimore, Md. : 1950), 2009).
Non-standard residues stand in square brackets, D forms with d. Residues, ends and D or L forms follow the SMILES beside them. No end group written: not given here. *: point of attachment. Biotin = O=C1N[C@H]2[C@H](CS[C@H]2CCCCC(=O)*)N1; pY = N[C@@H](Cc1ccc(OP(=O)(O)O)cc1)C(=O)O

Key:
[1] = target: CD200R pY3 peptide (human); test: SPR
[2] = target: CD200R pY1,3 peptide (human); test: SPR
[3] = target: T1, Recombinant human Dok1 PTB domain (amino acids 140–268) (Homo sapiens, UniProt Q99704); type: binding
T1 sequence (Q99704 140-268): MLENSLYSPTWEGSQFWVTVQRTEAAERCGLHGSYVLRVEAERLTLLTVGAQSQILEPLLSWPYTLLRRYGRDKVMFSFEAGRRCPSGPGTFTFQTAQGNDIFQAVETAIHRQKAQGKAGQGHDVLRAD
Summary of the method: (§1)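 On a BIAcore 3000, ~4000 RU streptavidin was amine-coupled to CM5 chips at 25°C, then 50–150 RU biotinylated human phosphotyrosine peptides (CD200R tail, singly or doubly phosphorylated) were captured. Increasing concentrations of monomeric recombinant soluble PTB domain were passed over at 37°C to reach equilibrium binding. Signal from non-phosphorylated-peptide or streptavidin-only flow cells was subtracted, and the data were fitted to hyperbolas.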

[4] = target: T2, Recombinant human Dok2 PTB domain (amino acids 133–259) (Homo sapiens, UniProt O60496); type: binding
T2 sequence (O60496 133-259): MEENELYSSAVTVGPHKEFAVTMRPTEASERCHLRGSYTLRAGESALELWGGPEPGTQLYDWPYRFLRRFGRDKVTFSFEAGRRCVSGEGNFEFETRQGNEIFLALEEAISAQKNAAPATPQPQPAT
Summary of the method: as §1

[5] = target: CD200R pY1 peptide (human); test: SPR
[6] = target: CD200R pY1,2 peptide (human); test: SPR
[7] = target: T3, Recombinant human Dok2 PTB domain (amino acids 133-259) (human, UniProt O60496 133-259); test: SPR
T3 sequence (looked up): T2 sequence (O60496 133-259)

[8] = target: T4, Recombinant human Dok1 PTB domain (amino acids 140-268) (human, UniProt Q99704 140-268); test: SPR
T4 sequence (looked up): T1 sequence (Q99704 140-268)

CD200R pY1,3 peptide (human), sequence (Q8TD46 309-329): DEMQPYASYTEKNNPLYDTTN

**Q.** Which Kd [1] does the source give for “Recombinant human Dok2 PTB domain (amino acids 133-259) (from UniProt O60496 133-259) (domain or fragment)” here?
**A.** The Kd was 1.4 µM.

**Q.** And the Kd [2]?
**A.** The Kd was 0.6 µM.

**Q.** Which results are given for `CSCC[C@H](NC(=O)[C@H](CCC(=O)O)NC(=O)[C@H](CC(=O)O)NC(=O)CCCC[C@@H]1SC[C@@H]2NC(=O)N[C@@H]21)C(=O)N[C@@H](CCC(N)=O)C(=O)N1CCC[C@H]1C(=O)N[C@@H](Cc1ccc(O)cc1)C(=O)N[C@@H](C)C(=O)N[C@@H](CO)C(=O)N[C@@H](Cc1ccc(O)cc1)C(=O)N[C@H](C(=O)N[C@@H](CCC(=O)O)C(=O)N[C@@H](CCCCN)C(=O)N[C@@H](CC(N)=O)C(=O)N[C@@H](CC(N)=O)C(=O)N1CCC[C@H]1C(=O)N[C@@H](CC(C)C)C(=O)N[C@@H](Cc1ccc(OP(=O)(O)O)cc1)C(=O)N[C@@H](CC(=O)O)C(=O)N[C@H](C(=O)N[C@H](C(=O)N[C@@H](CC(N)=O)C(=O)O)[C@@H](C)O)[C@@H](C)O)[C@@H](C)O` [CD200R pY3] (Biotin-DEMQPYASYTEKNNPL[pY]DTTN-OH)?
**A.** Kd [3]: 7.3 µM; Kd [4]: 1.4 µM

**Q.** With `CSCC[C@H](NC(=O)[C@H](CCC(=O)O)NC(=O)[C@H](CC(=O)O)NC(=O)CCCC[C@@H]1SC[C@@H]2NC(=O)N[C@@H]21)C(=O)N[C@@H](CCC(N)=O)C(=O)N1CCC[C@H]1C(=O)N[C@@H](Cc1ccc(OP(=O)(O)O)cc1)C(=O)N[C@@H](C)C(=O)N[C@@H](CO)C(=O)N[C@@H](Cc1ccc(O)cc1)C(=O)N[C@H](C(=O)N[C@@H](CCC(=O)O)C(=O)N[C@@H](CCCCN)C(=O)N[C@@H](CC(N)=O)C(=O)N[C@@H](CC(N)=O)C(=O)N1CCC[C@H]1C(=O)N[C@@H](CC(C)C)C(=O)N[C@@H](Cc1ccc(O)cc1)C(=O)N[C@@H](CC(=O)O)C(=O)N[C@H](C(=O)N[C@H](C(=O)N[C@@H](CC(N)=O)C(=O)O)[C@@H](C)O)[C@@H](C)O)[C@@H](C)O` [CD200R pY1] (Biotin-DEMQP[pY]ASYTEKNNPLYDTTN-OH) as the molecule, how does the Kd [3] read?
**A.** The Kd was 14 µM.

**Q.** How did the Kd [3] turn out when `CSCC[C@H](NC(=O)[C@H](CCC(=O)O)NC(=O)[C@H](CC(=O)O)NC(=O)CCCC[C@@H]1SC[C@@H]2NC(=O)N[C@@H]21)C(=O)N[C@@H](CCC(N)=O)C(=O)N1CCC[C@H]1C(=O)N[C@@H](Cc1ccc(OP(=O)(O)O)cc1)C(=O)N[C@@H](C)C(=O)N[C@@H](CO)C(=O)N[C@@H](Cc1ccc(O)cc1)C(=O)N[C@H](C(=O)N[C@@H](CCC(=O)O)C(=O)N[C@@H](CCCCN)C(=O)N[C@@H](CC(N)=O)C(=O)N[C@@H](CC(N)=O)C(=O)N1CCC[C@H]1C(=O)N[C@@H](CC(C)C)C(=O)N[C@@H](Cc1ccc(OP(=O)(O)O)cc1)C(=O)N[C@@H](CC(=O)O)C(=O)N[C@H](C(=O)N[C@H](C(=O)N[C@@H](CC(N)=O)C(=O)O)[C@@H](C)O)[C@@H](C)O)[C@@H](C)O` [CD200R pY1,3] (Biotin-DEMQP[pY]ASYTEKNNPL[pY]DTTN-OH) was run?
**A.** The Kd was 6.2 µM.

**Q.** And the Kd [4]?
**A.** Its Kd is 0.6 µM.

**Q.** What does the source list for “Recombinant human Dok1 PTB domain (amino acids 140-268) (from UniProt Q99704 140-268) (domain or fragment)”?
**A.** Kd [1]: 7.3 µM; Kd [5]: 14 µM; Kd [6]: 8.4 µM; Kd [2]: 6.2 µM

**Q.** How did the Kd [3] turn out when `CSCC[C@H](NC(=O)[C@H](CCC(=O)O)NC(=O)[C@H](CC(=O)O)NC(=O)CCCC[C@@H]1SC[C@@H]2NC(=O)N[C@@H]21)C(=O)N[C@@H](CCC(N)=O)C(=O)N1CCC[C@H]1C(=O)N[C@@H](Cc1ccc(OP(=O)(O)O)cc1)C(=O)N[C@@H](C)C(=O)N[C@@H](CO)C(=O)N[C@@H](Cc1ccc(OP(=O)(O)O)cc1)C(=O)N[C@H](C(=O)N[C@@H](CCC(=O)O)C(=O)N[C@@H](CCCCN)C(=O)N[C@@H](CC(N)=O)C(=O)N[C@@H](CC(N)=O)C(=O)N1CCC[C@H]1C(=O)N[C@@H](CC(C)C)C(=O)N[C@@H](Cc1ccc(O)cc1)C(=O)N[C@@H](CC(=O)O)C(=O)N[C@H](C(=O)N[C@H](C(=O)N[C@@H](CC(N)=O)C(=O)O)[C@@H](C)O)[C@@H](C)O)[C@@H](C)O` [CD200R pY1,2] (Biotin-DEMQP[pY]AS[pY]TEKNNPLYDTTN-OH) was run?
**A.** The Kd was 8.4 µM.

**Q.** For `CC[C@H](C)[C@H](NC(=O)[C@H](CCC(=O)O)NC(=O)[C@@H](NC(=O)CCCC[C@@H]1SC[C@@H]2NC(=O)N[C@@H]21)[C@@H](C)O)C(=O)N[C@H](C(=O)N[C@@H](CC(N)=O)C(=O)N1CCC[C@H]1C(=O)N[C@@H](CC(N)=O)C(=O)N[C@@H](Cc1ccc(OP(=O)(O)O)cc1)C(=O)N[C@@H](CCSC)C(=O)NCC(=O)N[C@H](C(=O)NCC(=O)N1CCC[C@H]1C(=O)O)C(C)C)[C@@H](C)CC` [SHIP pY917] (Biotin-TEIINPN[pY]MGVGP-OH), which Kd [3] is on record?
**A.** The Kd was 13 µM.

**Q.** `CSCC[C@H](NC(=O)[C@H](CCC(=O)O)NC(=O)CCCC[C@@H]1SC[C@@H]2NC(=O)N[C@@H]21)C(=O)N[C@@H](Cc1ccccc1)C(=O)N[C@@H](CCC(=O)O)C(=O)N[C@@H](CC(N)=O)C(=O)N1CCC[C@H]1C(=O)N[C@@H](CC(C)C)C(=O)N[C@@H](Cc1ccc(OP(=O)(O)O)cc1)C(=O)NCC(=O)N[C@@H](CO)C(=O)N[C@@H](CC(C)C)C(=O)N[C@@H](CO)C(=O)N[C@@H](CO)C(=O)O` [SHIP pY1022] (Biotin-EMFENPL[pY]GSLSS-OH) was tested. Which Kd [3] did it give?
**A.** Its Kd is 13 µM.

**Q.** For Biotin-TEIINPN[pY]MGVGP [SHIP pY917 peptide], which Kd [7] is on record?
**A.** Its Kd is over 30 µM.

**Q.** Biotin-EMLENSL[pY]SPTW [Dok1 pY146 peptide] was tested. Which Kd [8] did it give?
**A.** Its Kd is 6.9 µM.

**Q.** With Biotin-CMEENEL[pY]SSAV [Dok2 pY139 peptide] as the molecule, how does the Kd [8] read?
**A.** Its Kd is 3.3 µM.
